Assays:
Dipeptidyl peptidase 2 = Dipeptidyl peptidase 2 (Homo sapiens, UniProt Q9UHL4); assay: Inhibitory activity against human quiescent cell proline dipeptidase
Dipeptidyl peptidase 4 = Dipeptidyl peptidase 4 (Homo sapiens, UniProt P27487); assay: Inhibitory activity against human recombinant Dipeptidylpeptidase IV
Outline: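 Human recombinant enzyme run in a fluorometric assay with Gly-Pro-AMC as substrate. Cleavage releases fluorescent 7-amino-4-methylcoumarin, which is read to give IC50 values.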

[1] = Inhibitory activity against human aminopeptidase P
Prolyl endopeptidase = target: T1, Prolyl endopeptidase (Homo sapiens, UniProt P48147); assay: Inhibitory activity against human prolyl endopeptidase
T1 sequence (P48147 whole entry): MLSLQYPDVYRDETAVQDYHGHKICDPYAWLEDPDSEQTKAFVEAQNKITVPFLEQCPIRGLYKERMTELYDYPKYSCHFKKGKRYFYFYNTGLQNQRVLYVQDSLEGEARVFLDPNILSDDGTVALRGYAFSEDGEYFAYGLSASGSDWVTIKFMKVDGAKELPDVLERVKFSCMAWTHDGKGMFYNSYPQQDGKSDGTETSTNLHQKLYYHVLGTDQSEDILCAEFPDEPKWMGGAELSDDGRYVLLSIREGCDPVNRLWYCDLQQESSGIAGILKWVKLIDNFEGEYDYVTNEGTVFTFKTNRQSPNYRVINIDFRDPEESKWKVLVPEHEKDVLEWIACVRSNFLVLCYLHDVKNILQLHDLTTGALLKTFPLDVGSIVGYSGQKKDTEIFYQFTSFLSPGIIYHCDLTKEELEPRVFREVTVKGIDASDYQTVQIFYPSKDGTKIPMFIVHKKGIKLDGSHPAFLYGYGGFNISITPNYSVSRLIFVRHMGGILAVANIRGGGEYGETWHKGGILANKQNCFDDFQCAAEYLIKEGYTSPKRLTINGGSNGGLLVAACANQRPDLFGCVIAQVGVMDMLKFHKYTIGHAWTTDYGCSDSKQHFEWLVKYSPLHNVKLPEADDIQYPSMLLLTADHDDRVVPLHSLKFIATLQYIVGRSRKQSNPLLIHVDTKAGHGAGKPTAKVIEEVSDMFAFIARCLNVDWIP

Dipeptidyl peptidase 4, sequence (P27487 whole entry): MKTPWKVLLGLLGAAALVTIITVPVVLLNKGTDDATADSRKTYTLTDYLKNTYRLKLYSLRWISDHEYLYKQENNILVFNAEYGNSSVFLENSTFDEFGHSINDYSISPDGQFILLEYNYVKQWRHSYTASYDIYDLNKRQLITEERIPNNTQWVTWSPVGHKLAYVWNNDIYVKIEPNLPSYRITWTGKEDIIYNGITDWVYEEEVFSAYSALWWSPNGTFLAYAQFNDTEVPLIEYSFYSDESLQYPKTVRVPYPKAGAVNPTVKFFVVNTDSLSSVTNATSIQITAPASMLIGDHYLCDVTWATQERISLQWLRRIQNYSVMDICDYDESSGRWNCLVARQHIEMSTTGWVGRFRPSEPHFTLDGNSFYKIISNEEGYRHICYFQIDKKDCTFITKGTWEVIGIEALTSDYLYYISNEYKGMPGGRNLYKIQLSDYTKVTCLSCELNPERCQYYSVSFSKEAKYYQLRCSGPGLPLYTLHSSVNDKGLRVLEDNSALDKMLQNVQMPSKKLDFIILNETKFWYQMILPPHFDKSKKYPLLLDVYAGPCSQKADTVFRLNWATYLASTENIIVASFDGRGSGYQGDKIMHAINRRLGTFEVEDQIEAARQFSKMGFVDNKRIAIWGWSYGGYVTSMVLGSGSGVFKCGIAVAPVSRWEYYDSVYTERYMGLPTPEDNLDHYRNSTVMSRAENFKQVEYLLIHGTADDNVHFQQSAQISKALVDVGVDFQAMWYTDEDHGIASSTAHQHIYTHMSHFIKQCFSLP

IC50 (Dipeptidyl peptidase 2): 50 µM
IC50 (Dipeptidyl peptidase 4): 4.6 µM
IC50 [1]: > 100 µM
IC50 (Prolyl endopeptidase): > 100 µM
SMILES: N[C@H](C(=O)N1CCCC1)[C@H]1CC[C@@H](O)C1

From ChEMBL document CHEMBL1148427, “Diastereoselective synthesis and configuration-dependent activity of (3-substituted-cycloalkyl)glycine pyrrolidides and thiazolidides as dipeptidyl peptidase IV inhibitors” (Bioorg Med Chem Lett, 2004)
